Results taken from ChEMBL document CHEMBL4673181, “An investigation of the antileishmanial properties of semi-synthetic saponins” (RSC Med Chem, 2020).

How the values were obtained:
[1] = system: Leishmania mexicana; assay: Antileishmanial activity against axenic amastigote stage of Leishmania mexicana (MNYC/BZ/62/M379) assessed as inhibition of parasite proliferation at 50 uM incubated for 24 hrs by alamar blue dye based fluorescence analysis; format: functional
In short: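 Primary single-point screen at 50 μM, in duplicate. Axenic L. mexicana amastigotes at 4x10⁵ mL⁻¹ incubated with compound 24 h at 33 °C in sealed plates, then alamarBlue for a further 24 h at the same temperature. Viability read by fluorescence at 560/600 nm against amphotericin B (50 μM) and DMSO controls.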

[2] = system: Leishmania mexicana; assay: Antileishmanial activity against axenic amastigote stage of Leishmania mexicana (MNYC/BZ/62/M379) infected in mouse RAW264.7 cells assessed as induction of parasite killing incubated for 24 hrs by alamar blue dye based fluorescence analysis; format: functional
In short: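 RAW264.7 cells seeded at 2.5x10⁵ mL⁻¹ in DMEM with 10% HIFBS for 24 h at 37 °C, 5% CO₂, then infected with axenic amastigotes at 25x10⁵ mL⁻¹ in DMEM with 2% HIFBS for 24 h. Washed 5x, compound added for 24 h. Cells lysed with 0.05% SDS, then grown in Schneider's (pH7, 15% HIFBS) 48 h at 26 °C. alamarBlue 4 h, fluorescence 560/600 nm. Triplicate, three occasions.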

[3] = Cytotoxicity against mouse RAW264.7 cells assessed as induction of cell killing incubated for 24 hrs by alamar blue dye based fluorescence analysis; settings: read-out: ED50
In short: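 Mouse macrophages seeded at 2.5×10^5 mL⁻¹ in DMEM/10% HIFBS, 24 h at 37 °C, 5% CO₂. Then washed and held 24 h in DMEM/2% HIFBS. Compounds 100 μM to 0.41 μM in 2% HIFBS medium for 24 h. alamarBlue 4 h, then fluorescence at 560/600 nm. Cycloheximide (50 μM) positive, DMSO negative control. EC₅₀ derived.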

[4] = system: Leishmania mexicana; assay: Antileishmanial activity against axenic amastigote stage of Leishmania mexicana (MNYC/BZ/62/M379) assessed as induction of parasite killing incubated for 24 hrs by alamar blue dye based fluorescence analysis; format: functional; settings: read-out: ED50 (the source's name)
In short: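 L. mexicana axenic amastigotes (from promastigotes by pH/temperature shift; Schneider's with 20% HIFBS) at 4x10⁵ mL⁻¹, exposed to three-fold dilutions from 50 μM to 0.21 μM for 24 h at 33 °C in sealed plates. alamarBlue then added for another 24 h, fluorescence read at 560/600 nm. Amphotericin B (50 μM) positive, DMSO negative control. Duplicates on four occasions, EC₅₀ fitted.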

[5] = Selectivity index, ratio of ED50 for mouse RAW264.7 cells to ED50 for antileishmanial activity against axenic amastigote stage of Leishmania mexicana (MNYC/BZ/62/M379); format: toxicity; settings: read-out: Ratio ED50
In short: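 Selectivity index calculated as EC₅₀ in RAW macrophages (24 h alamarBlue cytotoxicity assay) divided by EC₅₀ against axenic L. mexicana amastigotes.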

SMILES	inhibition at 50 µM [1] [%]	ED50 [2] [µM]	CC50 at 24 h [3] [µM]	EC50 [4] [µM]	selectivity ratio [5]
CC1(C)CC[C@]2(C(=O)O)CC[C@]3(C)C(=CC[C@@H]4[C@@]5(C)CC[C@H](OC(=O)CCC(=O)O)[C@@](C)(COC(=O)CCC(=O)O)[C@@H]5CC[C@]43C)[C@@H]2C1	≥ 95	>50	> 100	2.3	> 44
CC1(C)CC[C@]2(NC(=O)N3CCC[C@H]3C(=O)O)CC[C@]3(C)C(=CC[C@@H]4[C@@]5(C)CC[C@@H]6OC(C)(C)OC[C@@]6(C)[C@@H]5CC[C@]43C)[C@@H]2C1	≥ 95	–	5.4	0.9	6
COC(=O)[C@]12CCC(C)(C)C[C@H]1C1=CC[C@@H]3[C@@]4(C)CC[C@@H]5O[C@H](c6ccccc6C(=O)O)OC[C@@]5(C)[C@@H]4CC[C@@]3(C)[C@]1(C)CC2	≥ 95	–	4.8	10	0.5
CC1(C)CC[C@]2(C(=O)O)CC[C@]3(C)C(=CC[C@@H]4[C@@]5(C)CC[C@@H]6O[C@H]([C@H](O)[C@@H](O)[C@H](O)[C@H](O)CO)OC[C@@]6(C)[C@@H]5CC[C@]43C)[C@@H]2C1	≥ 95	–	29.6	4.5	6.7
CO[C@H]1O[C@H]([C@@H]2OC[C@@]3(C)[C@@H]4CC[C@]5(C)[C@H](CC=C6[C@@H]7CC(C)(C)CC[C@]7(C(=O)O)CC[C@]65C)[C@@]4(C)CC[C@@H]3O2)[C@@H](O)[C@H](O)[C@H]1O	≥ 95	–	29.7	6	5
CC1(C)CC[C@]2(C(=O)O)CC[C@]3(C)C(=CC[C@@H]4[C@@]5(C)CC[C@@H]6O[C@H]([C@H](O)[C@@H](O)[C@H](O)CO)OC[C@@]6(C)[C@@H]5CC[C@]43C)[C@@H]2C1	≥ 95	–	29.2	9.7	3
CC1(C)CC[C@]2(C(=O)O)CC[C@]3(C)C(=CC[C@@H]4[C@@]5(C)CC[C@@H]6O[C@H](C[C@H]7O[C@H](CO)[C@@H](O)[C@H](O)[C@H]7O)OC[C@@]6(C)[C@@H]5CC[C@]43C)[C@@H]2C1	≥ 95	–	36.7	7.5	4.9
CC(=O)OC[C@@]1(C)[C@@H]2CC[C@]3(C)[C@H](CC=C4[C@@H]5CC(C)(C)CC[C@]5(NC(=O)N5CCCC5)CC[C@]43C)[C@@]2(C)CC[C@@H]1O	≥ 95	–	10.9	10.4	1
COC(=O)[C@]12CCC(C)(C)C[C@H]1C1=CC[C@@H]3[C@@]4(C)CC[C@@H]5O[C@H]([C@H](O)[C@@H](O)[C@H](O)[C@H](O)CO)OC[C@@]5(C)[C@@H]4CC[C@@]3(C)[C@]1(C)CC2	≥ 95	–	10.2	9.5	1.1
CC1(C)CC[C@]2(C(=O)O)CC[C@]3(C)C(=CC[C@@H]4[C@@]5(C)CC[C@H](O)[C@@](C)(C=O)[C@@H]5CC[C@]43C)[C@@H]2C1	≥ 95	–	36.6	9.6	3.8
CC1(C)CC[C@]2(C(=O)OCCC3OCCCO3)CC[C@]3(C)C(=CC[C@@H]4[C@@]5(C)CC[C@H](O)[C@@](C)(CO)[C@@H]5CC[C@]43C)[C@@H]2C1	≥ 95	–	–	> 50	–
C[C@H](O)[C@H]1OC(C[C@@H]2OC[C@@]3(C)[C@@H]4CC[C@]5(C)[C@H](CC=C6[C@@H]7CC(C)(C)CC[C@]7(C(=O)O)CC[C@]65C)[C@@]4(C)CC[C@@H]3O2)[C@@H](O)[C@@H]1O (some centres undefined)	≥ 95	–	30.2	10.3	2.9
CC1(C)CC[C@]2(NC(=O)N3CCC[C@H]3C(=O)NCCCn3ccnc3)CC[C@]3(C)C(=CC[C@@H]4[C@@]5(C)CC[C@@H]6OC(C)(C)OC[C@@]6(C)[C@@H]5CC[C@]43C)[C@@H]2C1	≥ 95	–	–	20.2	–
CC1(C)CC[C@]2(NC(=O)NCCN)CC[C@]3(C)C(=CC[C@@H]4[C@@]5(C)CC[C@@H]6OC(C)(C)OC[C@@]6(C)[C@@H]5CC[C@]43C)[C@@H]2C1	≥ 95	–	–	> 50	–
CC1(C)CC[C@]2(NC(=O)NCCCn3ccnc3)CC[C@]3(C)C(=CC[C@@H]4[C@@]5(C)CC[C@@H]6OC(C)(C)OC[C@@]6(C)[C@@H]5CC[C@]43C)[C@@H]2C1	≥ 95	–	–	37.6	–
CC(=O)OC[C@H](OC(C)=O)[C@H](OC(C)=O)[C@@H](OC(C)=O)[C@@H]1OC[C@@]2(C)[C@@H]3CC[C@]4(C)[C@H](CC=C5[C@@H]6CC(C)(C)CC[C@]6(C(=O)O)CC[C@]54C)[C@@]3(C)CC[C@@H]2O1	≥ 95	–	11.1	7.2	1.5
COC(=O)[C@H](Cc1c[nH]cn1)NC(=O)N[C@]12CCC(C)(C)C[C@H]1C1=CC[C@@H]3[C@@]4(C)CC[C@@H]5OC(C)(C)OC[C@@]5(C)[C@@H]4CC[C@@]3(C)[C@]1(C)CC2	≥ 95	–	–	20.9	–
COC(=O)[C@]12CCC(C)(C)C[C@H]1C1=CC[C@@H]3[C@@]4(C)CC[C@@H]5O[C@H](CC6O[C@H]([C@H](C)O)[C@@H](O)[C@@H]6O)OC[C@@]5(C)[C@@H]4CC[C@@]3(C)[C@]1(C)CC2 (some centres undefined)	≥ 95	–	–	> 50	–
CC1(C)CC[C@]2(C(=O)O)CC[C@]3(C)C(=CC[C@@H]4[C@@]5(C)CC[C@@H]6OCOC[C@@]6(C)[C@@H]5CC[C@]43C)[C@@H]2C1	≥ 95	–	–	14.9	–
C[C@@H]1O[C@@H](C[C@@H]2OC[C@@]3(C)[C@@H]4CC[C@]5(C)[C@H](CC=C6[C@@H]7CC(C)(C)CC[C@]7(C(=O)O)CC[C@]65C)[C@@]4(C)CC[C@@H]3O2)[C@H](O)[C@H](O)[C@H]1O	≥ 95	–	–	13.9	–
COC(=O)[C@]12CCC(C)(C)C[C@H]1C1=CC[C@@H]3[C@@]4(C)CC[C@H](O)[C@@](C)(CO)[C@@H]4CC[C@@]3(C)[C@]1(C)CC2	≥ 95	–	–	12	–
CCOCc1ccc(C2OC[C@@]3(C)[C@@H]4CC[C@]5(C)[C@H](CC=C6[C@@H]7CC(C)(C)CC[C@]7(C(=O)O)CC[C@]65C)[C@@]4(C)CC[C@@H]3O2)o1 (some centres undefined)	≥ 95	–	–	19.2	–
